For assay [1], the target named is T1, Proteasome Macropain subunit MB1 (Homo sapiens, UniProt P28074).
T1 sequence (P28074 whole entry): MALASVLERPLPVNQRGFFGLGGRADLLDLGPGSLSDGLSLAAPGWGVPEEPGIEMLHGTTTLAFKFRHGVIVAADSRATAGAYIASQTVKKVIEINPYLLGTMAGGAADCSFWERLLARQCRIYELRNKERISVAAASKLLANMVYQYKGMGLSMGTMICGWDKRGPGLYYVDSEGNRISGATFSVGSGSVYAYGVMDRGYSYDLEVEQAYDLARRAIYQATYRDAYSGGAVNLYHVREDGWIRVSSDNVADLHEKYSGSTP
Kind of assay: (§1) Inhibition of catalytic activity of constitutive proteasome 20s subunit beta5 in human Raji cells incubated for 1 hr by BODIPY(TMR)-NC-005-VS probe based competitive activity based protein profiling assay. The format is cell-based.

Assay [2] addresses Proteasome subunit beta type-8 (β5i, LMP7) (Homo sapiens) (UniProt P28062). The assay is described as follows: Inhibition of catalytic activity of immunoproteasome 20s subunit beta5 in human Raji cells assessed as residual activity at 0.01 uM incubated for 1 hr by BODIPY(TMR)-NC-005-VS probe based competitive activity based protein profiling assay relative to control.
Assay [3] addresses T2, Proteasome Macropain subunit MB1 (Homo sapiens) (UniProt P28074).
T2 sequence (whole entry): T1 sequence (P28074 whole entry)
The assay is described as follows: Inhibition of catalytic activity of constitutive proteasome 20s subunit beta5 in human Raji cells assessed as residual activity at 0.01 uM incubated for 1 hr by BODIPY(TMR)-NC-005-VS probe based activity based protein profiling assay relative to control. In kind it is cell-based. The procedure, abridged: (§2)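 Initial screen in Raji cell extracts. Inhibitor at 0.01, 0.1, 1.0 and 10.0 µM final for 1 h at 37 °C, then ABP cocktail 1 h. In-gel fluorescence of β5c/β5i bands normalized to mock-treated extract, giving residual activity. Run once. IC50s from this screen feed the β5i/β5c ratio.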

The species entered for another assay is Homo sapiens. The assay is described as follows: Selectivity ratio of IC50 for immunoproteasome 20s subunit beta5 in human Raji cells to IC50 for constitutive proteasome 20s subunit beta5 in human Raji cells. In kind it is cell-based. The procedure, abridged: as §2
For assay [4], the target named is T3, Proteasome component C5 (Homo sapiens) (UniProt P20618).
T3 sequence (whole entry): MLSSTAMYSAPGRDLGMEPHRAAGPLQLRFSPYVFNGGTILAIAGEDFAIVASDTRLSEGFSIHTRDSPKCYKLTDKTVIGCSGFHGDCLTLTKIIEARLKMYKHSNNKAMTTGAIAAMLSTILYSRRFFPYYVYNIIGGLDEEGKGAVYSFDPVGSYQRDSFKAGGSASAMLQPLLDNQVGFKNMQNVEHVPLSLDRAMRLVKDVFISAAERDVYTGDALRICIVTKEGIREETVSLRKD
The assay is described as follows: Inhibition of catalytic activity of constitutive proteasome 20s subunit beta1 in human Raji cells incubated for 1 hr by Cy5-NC-001 probe based competitive activity based protein profiling assay. The format is cell-based.

The target in assay [5] is Proteasome subunit beta type-8 (β5i, LMP7) (Homo sapiens) (UniProt P28062). The assay is described as follows: Inhibition of catalytic activity of immunoproteasome 20s subunit beta5 in human Raji cells incubated for 1 hr by BODIPY(TMR)-NC-005-VS probe based competitive activity based protein profiling assay.
For assay [6], the target named is T2, Proteasome Macropain subunit MB1 (Homo sapiens). Described as §1. In kind it is cell-based.
The target in assay [7] is Proteasome subunit beta type-9 (β1i, LMP2) (Homo sapiens) (UniProt P28065). The assay is described as follows: Inhibition of catalytic activity of immunoproteasome 20s subunit beta1 in human Raji cells incubated for 1 hr by Cy5-NC-001 probe based competitive activity based protein profiling assay.
Assay [8] has as its target Proteasome Macropain subunit (Homo sapiens) (UniProt P49721). The assay is described as follows: Inhibition of catalytic activity of constitutive proteasome 20s subunit beta2 in human Raji cells incubated for 1 hr by BODIPY(FL)-LU-112 probe based competitive activity based protein profiling assay. The format is cell-based.

On to `COc1ccc(C[C@H](NC(=O)[C@H](Cc2cccc3ccccc23)NC(=O)CN2CCOCC2)C(=O)N[C@@H](CC(C)C)C(=O)[C@@]2(C)CO2)cc1`, for which the IC50 in assay [1] was under 10 nM. The Activity in assay [2] was 36%; in assay [3], 30%.
As for `C[C@H](NC(=O)[C@H](Cc1ccccc1)NC(=O)[C@H](C[C@H]1CC[C@@H](C2CCCCC2)CC1)NC(=O)[C@H](Cc1ccccc1)N=[N+]=[N-])C(=O)[C@@]1(C)CO1`, in assay [1], the IC50 was found to be 710 nM.
As for `CC(C)C[C@H](NC(=O)[C@H](Cc1ccccc1)NC(=O)[C@H](CCC1CCCCC1)NC(=O)[C@H](Cc1ccccc1)N=[N+]=[N-])C(=O)[C@@]1(C)CO1`, the Ratio IC50 in the assay filed under Homo sapiens is 1. In [1], this compound returned an IC50 of 36 nM.
`CC(C)C[C@H](NC(=O)[C@H](Cc1ccccc1)NC(=O)[C@@H](NC(=O)[C@H](Cc1ccccc1)N=[N+]=[N-])c1ccccc1)C(=O)[C@@]1(C)CO1` gave an IC50 in assay [1] of under 10 nM. Further, the Activity amounted to 56% in [2] and 44% in assay [3].
For the compound `COc1ccc(C[C@H](NC(=O)[C@H](Cc2ccc3ccccc3c2)NC(=O)CN2CCOCC2)C(=O)N[C@@H](CC(C)C)C(=O)[C@@]2(C)CO2)cc1`, the IC50 in [1] was under 10 nM. Besides, the Activity came to 23% in assay [2] and 9% in assay [3].
For the compound `C[C@H](NC(=O)[C@H](Cc1ccccc1)NC(=O)[C@H](CC1CCC(C2CCCCC2)CC1)NC(=O)CN1CCOCC1)C(=O)[C@@]1(C)CO1` (stereo partly specified), in the assay listed under Homo sapiens, the Ratio IC50 was over 8. Moreover, the IC50 in assay [1] is 1230 nM.
Regarding `CC(C)C[C@H](NC(=O)[C@H](Cc1ccccc1)NC(=O)[C@H](Cc1c[nH]c2ccccc12)NC(=O)[C@H](Cc1ccccc1)N=[N+]=[N-])C(=O)[C@@]1(C)CO1`, the IC50 in assay [1] is under 10 nM. The Activity is 49% in [2] and 16% in assay [3].
As for `C[C@H](NC(=O)[C@H](Cc1ccccc1)NC(=O)[C@H](C[C@H]1CC[C@@H](c2ccccc2)CC1)NC(=O)[C@H](Cc1ccccc1)N=[N+]=[N-])C(=O)[C@@]1(C)CO1`, in the assay filed under Homo sapiens, the Ratio IC50 is 165. The compound also showed an IC50 in [1] of 71 nM.
As to `CC(C)C[C@H](NC(=O)[C@H](Cc1ccccc1)NC(=O)[C@@H](NC(=O)[C@H](Cc1ccccc1)N=[N+]=[N-])C1CCCCC1)C(=O)[C@@]1(C)CO1`, the Ratio IC50 in the assay filed under Homo sapiens turned out to be 2. In assay [1], this compound displayed an IC50 of 33 nM.
`C[C@H](NC(=O)[C@H](Cc1ccccc1)NC(=O)[C@H](CC1CCC(C2CCCCC2)CC1)NC(=O)[C@H](Cc1ccccc1)N=[N+]=[N-])C(=O)[C@@]1(C)CO1` (stereo partly specified): the pIC50(app) was under 4 in assay [4], 4.78 in assay [5], 7.13 in [6] and under 4 in assay [7]. The IC50 in assay [1] was in the range of 20 to 74.7 nM.
In assay [1], `C[C@H](NC(=O)[C@H](Cc1ccccc1)NC(=O)[C@@H](NC(=O)[C@H](Cc1ccccc1)N=[N+]=[N-])[C@H](C)OC(C)(C)C)C(=O)[C@@]1(C)CO1` displayed an IC50 of over 10000 nM.
In the case of `CC(C)C[C@H](NC(=O)[C@H](Cc1ccccc1)NC(=O)[C@H](Cc1ccccc1)NC(=O)[C@H](Cc1ccccc1)N=[N+]=[N-])C(=O)[C@@]1(C)CO1`, the values for the pIC50(app) in [4], in assay [8] and in assay [7] were under 4, 7.18 and 6.91, respectively.
Turning to `CC1=C(C(=O)N[C@H](C)C(=O)N[C@@H](Cc2c[nH]c3ccccc23)C(=O)N[C@@H](CC2CCCCC2)C(=O)[C@@]2(C)CO2)Cc2ccccc21`, the IC50 in [1] was over 1000 nM.
On to `CC(C)C[C@H](NC(=O)[C@H](Cc1ccccc1)NC(=O)[C@H](Cc1ccc(-c2ccccc2)cc1)NC(=O)[C@H](Cc1ccccc1)N=[N+]=[N-])C(=O)[C@@]1(C)CO1`, for which the IC50 in assay [1] was under 10 nM. Moreover, the Activity was 28% in assay [2] and 9% in assay [3].
Consider `CC(C)C[C@H](NC(=O)[C@H](Cc1ccccc1)NC(=O)[C@H](CC(C)(C)C)NC(=O)[C@H](Cc1ccccc1)N=[N+]=[N-])C(=O)[C@@]1(C)CO1`, for which, in the assay filed under Homo sapiens, the Ratio IC50 was found to be 4. In assay [1], this compound came in with an IC50 of 18 nM.
As to `CC(C)C[C@H](NC(=O)[C@H](Cc1ccccc1)NC(=O)[C@H](CC1CCCC2CCCCC21)NC(=O)[C@H](Cc1ccccc1)N=[N+]=[N-])C(=O)[C@@]1(C)CO1` (stereo partly specified), the Ratio IC50 in the assay filed under Homo sapiens was over 1.5. Further, in [1], the IC50 was under 10 nM. In addition, the Activity in assay [3] came out at 40%.
For `CC(C)C[C@H](NC(=O)[C@H](Cc1ccccc1)NC(=O)[C@H](CC1CC2CCC1C2)NC(=O)[C@H](Cc1ccccc1)N=[N+]=[N-])C(=O)[C@@]1(C)CO1` (stereo partly specified), in that order: over 3, under 10 nM and 24%.
In the case of `COc1ccc(C[C@H](NC(=O)[C@H](CC2CCCCC2)NC(=O)CN2CCOCC2)C(=O)N[C@@H](CC(C)C)C(=O)[C@@]2(C)CO2)cc1`, the Ratio IC50 in the assay listed under Homo sapiens worked out at 2. In assay [1], this compound had an IC50 of 119 nM.
Turning to `CC(C)C[C@H](NC(=O)[C@H](Cc1ccccc1)NC(=O)[C@H](CC1CCC(C2CCCCC2)CC1)NC(=O)[C@H](Cc1ccccc1)N=[N+]=[N-])C(=O)[C@@]1(C)CO1` (stereo partly specified), the pIC50(app) in assay [4] is under 4; in [5], 6.36; in assay [6], 7.77; in [7] it was under 4. The compound further yielded an IC50 in [1] of 17 to 19 nM.
`C[C@H](NC(=O)[C@H](Cc1ccccc1)NC(=O)[C@H](CC1CCCCC1)NC(=O)[C@H](Cc1ccccc1)N=[N+]=[N-])C(=O)[C@@]1(C)CO1`: the Ratio IC50 in the assay filed under Homo sapiens was over 175. The same compound had an IC50 in assay [1] of 57 nM.
Regarding `COc1ccc(C[C@H](NC(=O)[C@H](Cc2ccc(-c3ccccc3)cc2)NC(=O)CN2CCOCC2)C(=O)N[C@@H](CC(C)C)C(=O)[C@@]2(C)CO2)cc1`, the IC50 in assay [1] is under 10 nM. Also, the Activity in assay [2] is 44%; in assay [3], 23%.
Take `COc1ccc(C[C@H](NC(=O)[C@H](CC23CC4CC(CC(C4)C2)C3)NC(=O)CN2CCOCC2)C(=O)N[C@@H](CC(C)C)C(=O)[C@@]2(C)CO2)cc1`: the Ratio IC50 in the assay listed under Homo sapiens was found to be 1. The compound also showed an IC50 in assay [1] of 853 nM.
On to `C[C@H](NC(=O)[C@H](Cc1ccccc1)NC(=O)[C@H](Cc1ccc(-c2ccccc2)cc1)NC(=O)[C@H](Cc1ccccc1)N=[N+]=[N-])C(=O)[C@@]1(C)CO1`, for which the Ratio IC50 in the assay filed under Homo sapiens is over 13. This compound showed an IC50 in [1] of under 10 nM.
As for `C[C@H](NC(=O)[C@H](Cc1ccccc1)NC(=O)[C@H](C[C@H]1CC[C@H](c2ccccc2)CC1)NC(=O)[C@H](Cc1ccccc1)N=[N+]=[N-])C(=O)[C@@]1(C)CO1`, the Ratio IC50 in the assay listed under Homo sapiens came to 2250. In assay [1], this compound yielded an IC50 of 3.8 nM.
In [1], `Cc1ccc(C[C@H](NC(=O)[C@H](Cc2ccccc2)N=[N+]=[N-])C(=O)N[C@@H](Cc2ccccc2)C(=O)N[C@@H](CC(C)C)C(=O)[C@@]2(C)CO2)cc1` displayed an IC50 of under 10 nM. The values for the Activity in assay [2] and in assay [3] were 15% and 6%, respectively.
For `CC(C)C[C@H](NC(=O)[C@H](Cc1ccccc1)NC(=O)[C@H](CC1CCC2CCCCC2C1)NC(=O)[C@H](Cc1ccccc1)N=[N+]=[N-])C(=O)[C@@]1(C)CO1` (stereo partly specified), in the assay filed under Homo sapiens, the Ratio IC50 was over 2.5. Also, the IC50 in assay [1] is under 10 nM. For the same compound, the Activity in [3] is 36%.
Take `CC(C)C[C@H](NC(=O)[C@H](Cc1ccccc1)NC(=O)[C@H](CC1CCCCC1)NC(=O)[C@H](Cc1ccccc1)N=[N+]=[N-])C(=O)[C@@]1(C)CO1`: in the assay listed under Homo sapiens, the Ratio IC50 was over 5. The same compound showed an IC50 in [1] of under 10 nM.
As for `COc1ccc(C[C@H](NC(=O)[C@H](CC23CC4CC(CC(C4)C2)C3)NC(=O)CN2CCOCC2)C(=O)N[C@@H](C)C(=O)[C@@]2(C)CO2)cc1`, the Ratio IC50 in the assay listed under Homo sapiens is over 12. The compound also gave an IC50 in assay [1] of 853 nM.
With `CC(C)C[C@H](NC(=O)[C@H](Cc1ccccc1)NC(=O)[C@H](Cc1ccc2ccccc2c1)NC(=O)[C@H](Cc1ccccc1)N=[N+]=[N-])C(=O)[C@@]1(C)CO1`, the IC50 in assay [1] was under 10 nM. Moreover, the values for the Activity in assay [2] and in [3] were 49% and 14%, respectively.
For `CC(C)C[C@H](NC(=O)[C@H](Cc1ccccc1)NC(=O)[C@H](Cc1cccc2ccccc12)NC(=O)[C@H](Cc1ccccc1)N=[N+]=[N-])C(=O)[C@@]1(C)CO1` the same measures were under 10 nM, 28% and 12%.

As usually defined, the IC50 is the concentration that gives 50% inhibition. Lower therefore signals greater potency in that assay.

The values above are taken from ChEMBL document CHEMBL4477237, “Structure-Based Design of β5c Selective Inhibitors of Human Constitutive Proteasomes” (J Med Chem, 2016).
